# From PubChem BioAssay
# The full list was thinned out, with hits kept by preference.
# MDM2 E3 inh: blocks human Mdm2 ubiquitin ligase activity; cell-based MDM2 ubiquitination luciferase reporter, 2 h; 0 = plate control, 100 = twice control, blank-subtracted; signal enhancement, % at 5 µM; 210,000 tested, 0.11% active;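 active means signal enhancement of 30% or more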;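 further: luminescence tracks abundance of the self-degrading MDM2-luciferase fusion protein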
# Target sequence (Q00987 whole entry, looked up, the tested form may be a part): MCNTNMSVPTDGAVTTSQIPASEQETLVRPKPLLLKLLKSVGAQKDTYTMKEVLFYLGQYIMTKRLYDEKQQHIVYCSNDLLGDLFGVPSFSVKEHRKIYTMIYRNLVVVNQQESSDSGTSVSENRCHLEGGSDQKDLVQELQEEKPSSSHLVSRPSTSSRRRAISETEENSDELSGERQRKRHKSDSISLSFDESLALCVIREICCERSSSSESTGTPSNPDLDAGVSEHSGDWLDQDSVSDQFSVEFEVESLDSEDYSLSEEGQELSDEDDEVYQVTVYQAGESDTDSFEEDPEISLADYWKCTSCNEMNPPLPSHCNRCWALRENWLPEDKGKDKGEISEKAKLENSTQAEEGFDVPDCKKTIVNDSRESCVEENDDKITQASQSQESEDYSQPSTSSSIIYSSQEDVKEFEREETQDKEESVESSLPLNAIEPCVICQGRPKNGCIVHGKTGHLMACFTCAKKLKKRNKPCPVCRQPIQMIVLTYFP
#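 Assay system: stable mammalian line carrying autodegrading MDM2–luciferase fusion reporter; Input: 2000 cells in each well; Compound dosing: single-point 5 µM; Schedule: 2 h compound exposure at 37 °C; Signal: SteadyLite luciferase luminescence after 15 min room-temperature reagent incubation; Evaluation: % luminescence enhancement versus blank-corrected plate control mean; Benchmarks: plate controls and plate blanks.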
# L major viab: inhibitors of Leishmania major promastigote growth; Leishmania major promastigotes, resazurin fluorescence viability; inhibition, % at 10 µM; 200,000 tested, 9% active; in the data active means inhibition above about 50%;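 further: promastigotes grown with compound for 44 hours at 28 °C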
# S1P4 agonist: human S1P4 receptor agonism. O95977. S1P4-expressing cell line, agonist reporter assay. activation, % at 4.98 µM. 220,000 tested, 0.35% active. AID 1509; in the data active means activation above about 11%;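 further: 0% = DMSO vehicle and 100% = reference agonist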
# S1P3 antag: S1P3 (human) receptor antagonism. CHO S1P3 NFAT-BLA reporter, FRET fluorescence, antagonist mode. 170,000 tested, 0.27% active. inhibition, % at 4.98 µM. Q99500;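 active means inhibition above the plate cutoff, the mean inhibition of test wells on that plate plus 3 SD, cut at about 28% in these data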;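 further: cells challenged with S1P at its EC80 of 0.8 µM; blue over green emission ratio from cleaved BLA substrate after 4 h stimulation; 0% = S1P-stimulated wells and 100% = unstimulated DMSO-only wells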
# S1P4 antag: antagonists of human S1P4 receptor; O95977; S1P4-expressing cells, antagonist mode, reporter read-out; inhibition, % at 4.98 µM; 220,000 tested, 0.26% active; AID 1510; in the data active means inhibition above about 29%;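 further: 0% = wells stimulated with agonist and 100% = vehicle wells without agonist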
# An asterisk follows results filed as active; · = not tested or not shown.
SMILES,MDM2 E3 inh,L major viab,S1P4 agonist,S1P3 antag,S1P4 antag
CN(C)CCNC(=O)/C(=C/c1ccc(-c2cccc(Cl)c2)o1)NC(=O)c1ccccc1,-3,100*,1,-13,-9
CC(=O)Nc1ccc(NC(=O)c2ccc(-n3c(C)ccc3C)cc2)cc1,10,68*,0,0,-23
COc1cccc(-c2nc(-c3ccccc3)nc(N3CCN(C)CC3)c2C#N)c1,-6,51*,1,-3,-26
Cc1ccc2nc(-c3cccc(NS(C)(=O)=O)c3)cc(-c3ccccc3)c2c1,-14,20,1,10,-1
COc1cc(/C=N/NC(=S)Nc2cccc(C(=O)O)c2)cc(OC)c1OC,6,-5,3,-16,5
O=C(NCCCN1CCOCC1)C(=O)N/N=C/c1cccc2ccccc12,-14,·,0,-3,11
CN(C)S(=O)(=O)c1ccc(N2CCCC2)c(C(=O)Nc2nc(-c3ccc(F)c(F)c3)cs2)c1,-21,52*,1,-15,-10
O=C(Nc1nc(-c2ccncc2)cs1)C1c2ccccc2Oc2ccccc21,-5,90*,0,-5,-11
CNCC/C=C1/c2ccccc2CSc2ccccc21,-2,90*,0,·,15
S=c1[nH]nc(-c2ccc3ccccc3n2)n1-c1ccc2ncccc2c1,-3,88*,-2,1,-10
O=C(COC(=O)CNC(=O)c1ccc(Cl)cc1)Nc1ccc2c(c1)OCCO2,9,57*,0,-12,-30
Cc1cc(OCCn2ccnc2)cc(C(C)C)c1,11,92*,-1,-6,-21
Cc1ccc(C(=O)N/C(=C/c2ccc(-c3cccc([N+](=O)[O-])c3)o2)C(=O)NC(C)(C)C)cc1,-11,82*,-1,8,15
Cc1ccc(/C=C/C(=O)c2c(C)nc3ccccn23)cc1,-9,28,0,·,-16
Cc1cccc(NC2=C(Cl)C(=O)OC2NC(=O)c2ccccc2)c1 (stereo unspecified),-6,2,0,·,-12
CC(C)N(C(=O)CSc1nnc(CSc2ncccn2)n1C)C(C)C,-7,-4,1,-6,-11
Cc1ccccc1/C=N/Nc1nc2ccccc2[nH]1,11,79*,0,1,15
Cc1cc(OCC(=O)Nc2ccc(S(=O)(=O)NC3=NCCCCC3)cc2)c(C(C)C)cc1Cl,-8,71*,0,14,-4
CCn1c(SCC(=O)NCC2CCCO2)nnc1-c1ccc(S(=O)(=O)N2CCN(C)CC2)cc1 (stereo unspecified),-2,0,-2,1,-11
COc1ccccc1NC(=S)NCCN1CCOCC1,-4,16,0,10,-16
COc1ccc(CONS(=O)(=O)c2ccc(NC(C)=O)cc2)cc1Cl,1,3,0,·,-14
O=C(CCC1CCCN(C(=O)CCN2CCCCC2=O)C1)NCc1ccccc1F (stereo unspecified),-17,-5,-1,-22,0
CCCN(CCC)S(=O)(=O)c1ccc(C(=O)N2CCCc3ccccc32)cc1,-13,64*,-2,·,5
CCC(C)n1ncn(-c2ccc(N3CCN(c4ccc(OCC5COC(Cn6cncn6)(c6ccc(Cl)cc6Cl)O5)cc4)CC3)cc2)c1=O (stereo unspecified),·,·,2,-9,-1
Nc1cc[n+](CC(=O)c2ccc3c(c2)OCCO3)cc1,-31,78*,2,-3,-12
SMILES,MDM2 E3 inh,L major viab,S1P4 agonist,S1P3 antag,S1P4 antag
CC1CCc2nc3ccccc3c(C(=O)OCC(=O)N3CCc4ccccc43)c2C1 (stereo unspecified),-3,4,0,7,-8
CCOC(=O)N1CCN(C(=O)CSCc2ccccc2)CC1,-2,51*,0,9,-9
CN(C)CCCN(C(=O)CCOc1ccccc1)c1nc2ccc(F)cc2s1,6,93*,0,4,-2
O=C(Nc1ccc(N2CCCCC2)c(Cl)c1)c1ccc(N2CCOCC2)c([N+](=O)[O-])c1,-16,93*,-1,·,-1
O=S(=O)(c1ccccc1)N1CCN=C1SCc1ccccc1,-10,35,2,5,3
O=S(=O)(c1ccc(-c2csc(-c3cccnc3)n2)cc1)N1CCOCC1,-3,68*,0,-15,1
CCN1CCN(Cc2cccc(Oc3ccc(Cl)cc3)c2)CC1,-17,96*,-1,·,-13
CCOC(=O)c1c(/N=C/N(C)C)sc(/C=N/Nc2ccccc2)c1-c1ccc(Cl)cc1,2,94*,1,-11,-17
O=c1c2c3c(sc2ncn1/N=C/c1ccc([N+](=O)[O-])o1)CCCC3,7,96*,0,·,-8
COc1cc(C(=O)Nc2nc3ccccc3[nH]2)ccc1OC(F)F,-15,·,0,9,22
Cc1occc1-c1nnc(-c2cc([N+](=O)[O-])cc([N+](=O)[O-])c2)o1,0,82*,-1,6,14
